In PMC7657661 (Biochemical Journal, 2020):
Entries after “also recorded” stand apart in the source; their conditions may differ. Read-outs that look alike come from different tables or passages of the source.

Legend:
mouse NaCT/Slc13a5 = molecular target: T1, mouse NaCT/Slc13a5 (Mus musculus, UniProt Q67BT3); assay: [14C]-citrate uptake in HEK293FT cells with ectopic expression of mouse Slc13a5; type: cell-based
T1 sequence (Q67BT3 1-572): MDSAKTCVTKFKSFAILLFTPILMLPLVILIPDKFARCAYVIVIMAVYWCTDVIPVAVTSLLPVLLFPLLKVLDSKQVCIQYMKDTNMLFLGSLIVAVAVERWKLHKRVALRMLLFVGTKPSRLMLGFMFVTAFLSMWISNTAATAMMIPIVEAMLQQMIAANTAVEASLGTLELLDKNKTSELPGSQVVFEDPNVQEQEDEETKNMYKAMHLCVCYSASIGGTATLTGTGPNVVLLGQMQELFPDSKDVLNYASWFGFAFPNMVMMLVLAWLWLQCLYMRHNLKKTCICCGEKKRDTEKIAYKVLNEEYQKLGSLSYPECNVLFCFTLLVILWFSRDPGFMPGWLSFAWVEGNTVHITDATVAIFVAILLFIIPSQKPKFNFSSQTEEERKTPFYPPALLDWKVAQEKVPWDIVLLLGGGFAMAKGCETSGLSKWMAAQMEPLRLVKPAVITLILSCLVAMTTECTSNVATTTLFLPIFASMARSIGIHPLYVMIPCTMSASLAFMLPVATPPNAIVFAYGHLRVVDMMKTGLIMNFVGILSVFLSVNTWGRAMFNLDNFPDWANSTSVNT
Summary of the method: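 Mouse Slc13a5 was transiently expressed in HEK293FT cells (CMV plasmid, Lipofectamine-3000) and assayed 48 h after transfection in NaCl buffer pH 7.5 without LiCl. Cells got a 30 min preincubation with 10 µM test compound or 100 µM reference NaCT inhibitor, two washes and 0 or 60 min recovery. Then 2 µM [14C]-citrate uptake ran 30 min, or with inhibitor co-present only during uptake. Na+-dependent uptake was normalised to protein.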

human NaCT = conditions: cited from earlier work
NaCT/SLC13A5 [1] = molecular target: T2, NaCT/SLC13A5 (Homo sapiens, UniProt Q86YT5); assay: Na+-coupled [14C]-citrate uptake in HepG2 cells; type: cell-based; conditions: for effect on Na+-dependent citrate uptake, compound present only during uptake: PF06761281 100 µM, BI01383298 10 µM; for reversibility of inhibition of SLC13A5: preincubation 30 min, then uptake; for maximal inhibition of citrate uptake: inhibitor present only during uptake
Summary of the method: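 HepG2 cells seeded at 4 × 10^5/well and assayed 48 h later. [14C]-citrate uptake measured for 30 min at 37°C in NaCl buffer pH 7.5 (Hepes/Tris), with or without 10 mM LiCl. Inhibitor either co-incubated during uptake, or preincubated 30 min and washed twice before inhibitor-free uptake. Recovery runs: 10 µM for 30 min in buffer or medium, washed, then held 0, 30 or 60 min (buffer) or 0 or 24 h (medium). Na+-free NMDG-Cl uptake subtracted; values protein-normalized (BCA).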

HepG2 cells = assay: Colony formation assay; type: cell-based, human; conditions: 5 and 10 µM, 10 days, culture medium with 0.5 mM citrate
Summary of the method: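 HepG2 cells were seeded at 5000 per well in six-well plates and grown for 10 days in normal medium supplemented with 0.5 mM citrate. The medium held 0.1% DMSO alone, or the test compound at 5 or 10 µM plus 0.1% DMSO, and was renewed every other day. Cells were washed in PBS, methanol-fixed and Giemsa-stained. Colonies were photographed, then the stain was extracted and quantified against the no-inhibitor control.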

MCTs = assay: [14C]-lactate uptake in HepG2 cells; type: cell-based, human; conditions: 10 µM, 30 min preincubation, washed, NMDG pH 6
Summary of the method: (§1)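 HepG2 cells, 48 h after seeding, were preincubated 30 min with 10 µM test compound and washed; substrate uptake followed without inhibitor. [14C]-nicotinate and [3H]-arginine were run in NaCl buffer pH 7.5, and [3H]-glutamine and [3H]-tryptophan in NMDG buffer pH 7.5, each for 15 min. [14C]-lactate was run in NMDG buffer pH 6 for 3 min. Uptake was normalised to protein and compared with untreated control.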

SLC5A8 = molecular target: T3, SLC5A8 (Homo sapiens, UniProt Q8N695); assay: [14C]-nicotinate uptake in HepG2 cells; type: cell-based; conditions: 10 µM, 30 min preincubation, washed, NaCl buffer pH 7.5
T3 sequence (Q8N695 1-610): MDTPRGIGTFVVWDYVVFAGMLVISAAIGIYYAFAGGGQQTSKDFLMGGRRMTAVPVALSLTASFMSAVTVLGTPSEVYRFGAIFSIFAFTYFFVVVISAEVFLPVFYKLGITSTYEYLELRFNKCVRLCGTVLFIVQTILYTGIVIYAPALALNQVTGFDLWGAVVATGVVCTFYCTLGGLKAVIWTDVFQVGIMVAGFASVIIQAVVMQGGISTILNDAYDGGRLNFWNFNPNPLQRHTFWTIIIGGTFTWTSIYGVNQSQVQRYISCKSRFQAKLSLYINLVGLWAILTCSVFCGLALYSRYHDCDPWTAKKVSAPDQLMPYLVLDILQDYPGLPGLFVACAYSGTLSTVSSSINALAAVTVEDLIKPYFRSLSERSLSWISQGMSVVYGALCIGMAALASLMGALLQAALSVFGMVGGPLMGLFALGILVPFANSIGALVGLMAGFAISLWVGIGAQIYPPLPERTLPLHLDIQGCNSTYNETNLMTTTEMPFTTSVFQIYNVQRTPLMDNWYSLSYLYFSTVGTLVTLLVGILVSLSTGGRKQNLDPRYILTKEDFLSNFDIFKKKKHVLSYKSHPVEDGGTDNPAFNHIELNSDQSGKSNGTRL
Summary of the method: as §1

SLC7A5 = SLC7A5 (Homo sapiens, UniProt Q01650); assay: [3H]-glutamine and [3H]-tryptophan uptake in HepG2 cells; type: cell-based; conditions: 10 µM, 30 min preincubation, washed, NMDG buffer pH 7.5
Summary of the method: as §1

SLC6A14 = molecular target: T4, SLC6A14 (Homo sapiens, UniProt Q9UN76); assay: [3H]-arginine uptake in HepG2 cells; type: cell-based; conditions: 10 µM, 30 min preincubation, washed, NaCl buffer pH 7.5
T4 sequence (Q9UN76 1-642): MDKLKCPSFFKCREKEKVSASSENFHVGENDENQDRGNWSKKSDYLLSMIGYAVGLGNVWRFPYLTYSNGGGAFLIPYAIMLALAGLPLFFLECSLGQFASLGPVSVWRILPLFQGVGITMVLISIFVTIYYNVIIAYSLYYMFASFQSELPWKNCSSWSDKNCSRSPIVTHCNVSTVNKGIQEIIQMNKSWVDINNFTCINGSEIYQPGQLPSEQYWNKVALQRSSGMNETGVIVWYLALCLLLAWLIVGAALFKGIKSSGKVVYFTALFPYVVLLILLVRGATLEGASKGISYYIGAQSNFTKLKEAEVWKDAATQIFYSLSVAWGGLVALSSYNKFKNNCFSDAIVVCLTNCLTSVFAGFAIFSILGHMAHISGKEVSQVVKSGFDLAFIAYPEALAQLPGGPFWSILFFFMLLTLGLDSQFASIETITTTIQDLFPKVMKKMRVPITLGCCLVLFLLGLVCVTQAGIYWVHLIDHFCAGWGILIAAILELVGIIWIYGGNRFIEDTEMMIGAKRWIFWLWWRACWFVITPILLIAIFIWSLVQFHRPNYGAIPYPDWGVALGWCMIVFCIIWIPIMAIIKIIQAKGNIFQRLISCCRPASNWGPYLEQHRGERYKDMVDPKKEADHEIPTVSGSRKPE
Summary of the method: as §1

mouse NaCT = conditions: cited from earlier work
NaCT/SLC13A5 [2] = molecular target: T2, NaCT/SLC13A5; assay: [14C]-citrate uptake in HEK293FT cells with ectopic expression of human SLC13A5; type: cell-based
Summary of the method: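 Human SLC13A5 (CMV plasmid) was transiently expressed in HEK293FT cells by Lipofectamine-3000, assay 48 h post-transfection. Cells were preincubated 30 min in NaCl buffer (Hepes/Tris, pH 7.5) with the test compound (10 µM or a concentration series), washed twice, then given [14C]-citrate (2 µM) for 30 min at 37 °C without inhibitor. NMDG (Na+-free) uptake was subtracted and values normalised to protein. IC50 came from the dose-response.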

NaCT = conditions: cited from earlier work
[3] = HepG2, 10 µM, 30 min preincubation, washed, NaCl buffer pH 7.5

T2 sequence (Q86YT5 whole entry): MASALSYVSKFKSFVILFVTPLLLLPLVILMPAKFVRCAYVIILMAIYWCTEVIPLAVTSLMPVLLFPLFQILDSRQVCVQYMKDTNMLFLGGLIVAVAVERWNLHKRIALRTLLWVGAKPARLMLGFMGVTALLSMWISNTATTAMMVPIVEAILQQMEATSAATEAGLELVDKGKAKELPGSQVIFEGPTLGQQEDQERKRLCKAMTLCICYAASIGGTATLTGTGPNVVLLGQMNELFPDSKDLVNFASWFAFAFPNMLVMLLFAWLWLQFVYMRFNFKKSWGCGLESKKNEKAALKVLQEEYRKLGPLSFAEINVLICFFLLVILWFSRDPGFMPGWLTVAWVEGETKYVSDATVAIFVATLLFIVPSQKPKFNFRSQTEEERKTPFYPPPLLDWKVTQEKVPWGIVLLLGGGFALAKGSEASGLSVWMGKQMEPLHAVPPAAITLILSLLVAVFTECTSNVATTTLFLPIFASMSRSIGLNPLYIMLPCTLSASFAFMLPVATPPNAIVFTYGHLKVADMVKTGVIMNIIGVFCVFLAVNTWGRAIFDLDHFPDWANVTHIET
Sequence of SLC7A5 (Q01650 whole entry): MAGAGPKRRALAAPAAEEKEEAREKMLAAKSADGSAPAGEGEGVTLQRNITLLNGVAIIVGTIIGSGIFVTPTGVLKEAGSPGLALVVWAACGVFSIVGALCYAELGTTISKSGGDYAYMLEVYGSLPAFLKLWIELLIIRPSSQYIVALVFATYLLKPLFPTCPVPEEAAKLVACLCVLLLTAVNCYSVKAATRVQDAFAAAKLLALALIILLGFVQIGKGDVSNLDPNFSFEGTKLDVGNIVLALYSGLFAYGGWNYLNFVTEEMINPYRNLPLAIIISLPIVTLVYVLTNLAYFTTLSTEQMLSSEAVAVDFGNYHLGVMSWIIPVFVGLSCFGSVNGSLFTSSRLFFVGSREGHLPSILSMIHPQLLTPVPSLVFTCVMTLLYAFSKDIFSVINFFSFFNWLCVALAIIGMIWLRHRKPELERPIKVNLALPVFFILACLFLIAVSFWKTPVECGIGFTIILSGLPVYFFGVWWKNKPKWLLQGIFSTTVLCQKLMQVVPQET

Compound: COc1ncc(C)cc1CC[C@@](O)(CC(=O)O)C(=O)O [PF06761281, (2R)-2-Hydroxy-2-[2-(2-methoxy-5-methyl-3-pyridinyl)ethyl]succinic acid]
- effect on activity of mouse NaCT/Slc13a5 (mouse NaCT/Slc13a5; 100 µM): able to inhibit
- inhibitory potency for mouse NaCT/Slc13a5 compared with human NaCT/SLC13A5 (mouse NaCT/Slc13a5; 100 µM): greater than for human NaCT/SLC13A5
- increase in inhibitor potency over PF-06649298 (human NaCT; optimized derivative): ~4 fold
- effect on Na+-dependent citrate uptake, compound present only during uptake (NaCT/SLC13A5 [1]; HepG2): inhibited
- reversibility of inhibition of SLC13A5 (NaCT/SLC13A5 [1]; washed): at least partly reversible

Compound: O=C(NCc1ccc(F)cc1)C1CCN(S(=O)(=O)c2cc(Cl)cc(Cl)c2)CC1 [BI01383298, 1-(3,5-Dichlorophenylsulfonyl)-N-(4-fluorobenzyl)piperidine-4-carboxamide]
- effect on HepG2 cell proliferation (HepG2 cells): decreased cell proliferation; also recorded: robust inhibition of cell proliferation; also recorded: does block the proliferation
- Lactate (3 µM) uptake (MCTs): 137 ± 7 pmol/mg of protein/3 min
- Lactate (3 µM) uptake, % Control (MCTs): 97 ± 5 % Control
- Nicotinate (8 µM) uptake (SLC5A8): 123 ± 4 pmol/mg of protein/15 min
- Nicotinate (8 µM) uptake, % Control (SLC5A8): 100 ± 3 % Control
- effect on mouse NaCT/Slc13a5 (mouse NaCT/Slc13a5; 10 µM, 30 min preincubation, uptake without inhibitor): not affected; also recorded: not inhibited; also recorded: little or no inhibition
- IC50 (human NaCT; read-out: IC50 for human NaCT, ref Structural Genomics Consortium): 25 to 60 nM
- preincubation time at which maximal inhibition is evident (NaCT/SLC13A5 [1]; HepG2, 10 µM inhibitor, washed, uptake without inhibitor): 30 min
- Citrate (7 µM) uptake (NaCT/SLC13A5 [1]; [3]): 88.2 ± 5.6 pmol/mg of protein/30 min
- Citrate (7 µM) uptake, % Control (NaCT/SLC13A5 [1]; [3]): 18 ± 1 % Control
- IC50 lower in presence of Li+ than in its absence (NaCT/SLC13A5 [1]; HepG2, 30 min preincubation, inhibitor also present during uptake): 2 fold
- inhibitory potency relative to PF06761281 (NaCT/SLC13A5 [1]; HepG2, BI01383298 10 µM vs PF06761281 100 µM): at least 10 times
- effect on Na+-dependent citrate uptake, compound present only during uptake (NaCT/SLC13A5 [1]; HepG2): inhibited
- maximal inhibition of citrate uptake (NaCT/SLC13A5 [1]; HepG2, absence of Li+): ~60%
- maximal inhibition of citrate uptake (NaCT/SLC13A5 [1]; HepG2, presence of Li+): ~60%
- increase in inhibitory potency with preincubation (NaCT/SLC13A5 [1]; HepG2, preincubated vs not preincubated, both in absence or presence of Li+): ~10 fold
- IC50 (NaCT/SLC13A5 [1]; IC50 for human NaCT (summary), human NaCT, HepG2 and HEK293 cells): ~100 nM
- type of inhibition of NaCT/SLC13A5 (NaCT/SLC13A5 [1]; kinetic analysis, Eadie–Hofstee plot): non-competitive
- reversibility of inhibition of SLC13A5 (NaCT/SLC13A5 [1]; washed): irreversible
- Glutamine (5 µM) uptake (SLC7A5): 306 ± 3 pmol/mg of protein/15 min
- Tryptophan (5 µM) uptake (SLC7A5): 76 ± 3 pmol/mg of protein/15 min
- Tryptophan (5 µM) uptake, % Control (SLC7A5): 95 ± 3 % Control
- Arginine (5 µM) uptake (SLC6A14): 935 ± 51 pmol/mg of protein/15 min
- Arginine (5 µM) uptake, % Control (SLC6A14): 101 ± 5 % Control
- effect on mouse NaCT (mouse NaCT; ref Structural Genomics Consortium): no effect
- IC50 (NaCT/SLC13A5 [2]): 171 ± 51 nM
- effect on human NaCT/SLC13A5 transporter activity (NaCT/SLC13A5 [2]; HEK293FT, 10 µM): complete inhibition

Compound: O=C(O)CC(O)(CC(=O)O)C(=O)O [citrate]
- lower affinity of human NaCT for citrate than mouse NaCT (human NaCT; kinetic experiments under identical conditions): at least 30 fold

Compound: CN(C)C(=N)N=C(N)N [metformin]
- effect on expression of NaCT in HepG2 cells (NaCT): suppresses the expression of NaCT

Compound: CC(C)(C)c1ccc(CC[C@@](O)(CC(=O)O)C(=O)O)cc1 [PF-06649298]
- IC50 (human NaCT; read-out: IC50 for NaCT-mediated citrate uptake, human NaCT): 400 to 10000 nM
- species selectivity (mouse and human NaCTs) (mouse NaCT): no species selectivity
